Test results as given in ChEMBL document CHEMBL1153240, “Microwave assisted synthesis and in vitro cytotoxicities of substituted (Z)-2-amino-5-(1-benzyl-1H-indol-3-yl)methylene-1-methyl-1H-imidazol-4(5H)-ones against human tumor cell lines” (2010).

How the values were obtained:
Type in all cases: functional
SF-295 = assay: Cytotoxicity against human SF295 cells
In short: (§1)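 NCI 60-cell-line panel, five-dose response study. Effect is plotted against log10 drug concentration for each cell line. GI50 is the molar concentration giving a 50% reduction in net protein increase relative to control cells. LC50 is the concentration lethal to 50% of cells.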

M14 = assay: Cytotoxicity against human M14 cells; in short: as §1
NCI-H522 = assay: Cytotoxicity against human NCI-H522 cells; in short: as §1
NCI/ADR-RES = assay: Cytotoxicity against human NCI/ADR-RES cells; in short: as §1
SN12C = assay: Cytotoxicity against human SN12C cells; in short: as §1
OVCAR-8 = assay: Cytotoxicity against human OVCAR8 cells; in short: as §1
HCC 2998 = assay: Cytotoxicity against human HCC2998 cells; in short: as §1
[1] = Cytotoxicity against human Hs 578T cells; in short: as §1
KM12 = assay: Cytotoxicity against human KM12 cells; in short: as §1
NCI-H23 = assay: Cytotoxicity against human NCI-H23 cells; in short: as §1
SK-MEL-28 = assay: Cytotoxicity against human SK-MEL-28 cells; in short: as §1
SK-OV-3 = assay: Cytotoxicity against human SKOV3 cells; in short: as §1
NCI-H226 = assay: Cytotoxicity against human NCI-H226 cells; in short: as §1
SF-268 = assay: Cytotoxicity against human SF268 cells; in short: as §1
786-0 = assay: Cytotoxicity against human 786-0 cells; in short: as §1
SNB-19 = assay: Cytotoxicity against human SNB19 cells; in short: as §1
[2] = Cytotoxicity against human […] cells; in short: as §1
MDA-MB-231 = assay: Cytotoxicity against human MDA-MB-231 cells; in short: as §1
HCT-116 = assay: Cytotoxicity against human HCT116 cells; in short: as §1
NCI-H460 = assay: Cytotoxicity against human NCI-H460 cells; in short: as §1
SK-MEL-5 = assay: Cytotoxicity against human SK-MEL-5 cells; in short: as §1
CAKI-1 = assay: Cytotoxicity against human Caki1 cells; in short: as §1
BT-549 = assay: Cytotoxicity against human BT549 cells; in short: as §1
MDA-MB-468 = assay: Cytotoxicity against human MDA-MB-468 cells; in short: as §1
SF-539 = assay: Cytotoxicity against human SF539 cells; in short: as §1
SR = assay: Cytotoxicity against human SR cells; in short: as §1
CCRF-CEM = assay: Cytotoxicity against human CCRF-CEM cells; in short: as §1
OVCAR-3 = assay: Cytotoxicity against human OVCAR-3 cells; in short: as §1
T47D = assay: Cytotoxicity against human T47D cells
In short: (§2)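 NCI 60 human tumor cell line panel, five-dose dose-response study. Cytotoxic effect was plotted against log10 drug concentration for each cell line. GI50 is the molar concentration giving 50% reduction in net protein increase versus control cells. LC50 is the concentration lethal to 50% of cells.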

PC-3 = assay: Cytotoxicity against human PC3 cells; in short: as §1
HCT-15 = assay: Cytotoxicity against human HCT15 cells; in short: as §1
HT-29 = assay: Cytotoxicity against human HT-29 cells
In short: (§3)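 NCI 60-cell-line panel, five-concentration dose-response. Cytotoxic effect was plotted against log10 drug concentration for each line. GI50 is the molar concentration giving a 50% reduction in net protein increase relative to control cells. LC50 is the concentration lethal to 50% of cells. Both were read from the curves.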

HOP-92 = assay: Cytotoxicity against human HOP92 cells; in short: as §1
OVCAR-5 = assay: Cytotoxicity against human OVCAR5 cells; in short: as §1
SW-620 = assay: Cytotoxicity against human SW620 cells; in short: as §2
HOP-62 = assay: Cytotoxicity against human HOP62 cells; in short: as §1
OVCAR-4 = assay: Cytotoxicity against human OVCAR4 cells; in short: as §1
ACHN = assay: Cytotoxicity against human ACHN cells; in short: as §1
DU-145 = assay: Cytotoxicity against human DU145 cells; in short: as §1
RXF 393 = assay: Cytotoxicity against human RXF393 cells; in short: as §1
Malme-3M = assay: Cytotoxicity against human MALME-3M cells; in short: as §1
U-251 = assay: Cytotoxicity against human U251 cells; in short: as §2
SK-MEL-2 = assay: Cytotoxicity against human SK-MEL-2 cells; in short: as §1
EKVX = assay: Cytotoxicity against human EKVX cells; in short: as §1
NCI-H322M = assay: Cytotoxicity against human NCI-H322M cells; in short: as §1
UACC-257 = assay: Cytotoxicity against human UACC257 cells; in short: as §2
LOX IMVI = assay: Cytotoxicity against human LOXIMVI cells; in short: as §1
A498 = assay: Cytotoxicity against human A498 cells; in short: as §1
A549 = assay: Cytotoxicity against human A549 cells; in short: as §1
MCF7 = assay: Cytotoxicity against human MCF7 cells; in short: as §1
COLO 205 = assay: Cytotoxicity against human COLO205 cells; in short: as §3
UO-31 = assay: Cytotoxicity against human UO31 cells; in short: as §2
SNB-75 = assay: Cytotoxicity against human SNB75 cells; in short: as §1
MOLT-4 = assay: Cytotoxicity against human MOLT4 cells; in short: as §1
HL-60 = assay: Cytotoxicity against human HL60 cells; in short: as §1
K562 = assay: Cytotoxicity against human K562 cells; in short: as §1
IGROV-1 = assay: Cytotoxicity against human IGROV1 cells; in short: as §1
TK-10 = assay: Cytotoxicity against human TK10 cells; in short: as §2
MDA-MB-435 = assay: Cytotoxicity against human MDA-MB-435 cells; in short: as §3
[3] = read-out: LC50 (the source's name)

COC(=O)c1ccc(Cn2cc(/C=C3/C(=O)N=C(N)N3C)c3ccccc32)cc1
GI50 (SF-295): 2.36 µM
CC50 (SF-295; [3]): > 100 µM
GI50 (M14): 1.9 µM
LC50 (M14): 7.25 µM
GI50 (NCI-H522): 1.93 µM
LC50 (NCI-H522): > 100 µM
GI50 (NCI/ADR-RES): 9.46 µM
CC50 (NCI/ADR-RES; [3]): > 100 µM
GI50 (SN12C): 1.74 µM
CC50 (SN12C; [3]): 8.59 µM
GI50 (OVCAR-8): 3.45 µM
CC50 (OVCAR-8; [3]): > 100 µM
GI50 (HCC 2998): 2.99 µM
CC50 (HCC 2998; [3]): 4.71 µM
GI50 [1]: 2.17 µM
LC50 [1]: > 100 µM
GI50 (KM12): 3.18 µM
CC50 (KM12; [3]): > 100 µM
GI50 (NCI-H23): 3.23 µM
LC50 (concentration lethal to 50% of cells) (NCI-H23): 58.8 µM
GI50 (SK-MEL-28): 1.78 µM
CC50 (SK-MEL-28; [3]): 6.14 µM
GI50 (SK-OV-3): 1.98 µM
CC50 (SK-OV-3; [3]): 8.68 µM
GI50 (NCI-H226): 2.26 µM
LC50 (NCI-H226): > 100 µM
GI50 (SF-268): 2.56 µM
CC50 (SF-268; [3]): > 100 µM
GI50 (786-0): 1.75 µM
LC50 (786-0): 5.85 µM
GI50 (SNB-19): 2.39 µM
CC50 (SNB-19; [3]): 31 µM
GI50 [2]: 3.25 µM
LC50 (concentration lethal to 50% of cells) [2]: > 100 µM
GI50 (MDA-MB-231): 2.01 µM
LC50 (MDA-MB-231): 14.3 µM
GI50 (HCT-116): 1.79 µM
CC50 (HCT-116; [3]): 7.7 µM
GI50 (NCI-H460): 2.55 µM
CC50 (NCI-H460; [3]): > 100 µM
GI50 (SK-MEL-5): 1.69 µM
LC50 (SK-MEL-5): 5.75 µM
GI50 (CAKI-1): 35.1 µM
GI50 (BT-549): 1.73 µM
CC50 (BT-549; [3]): > 100 µM
GI50 (MDA-MB-468): 1.63 µM
LC50 (MDA-MB-468): 6.78 µM
GI50 (SF-539): 1.54 µM
CC50 (SF-539; [3]): 5.56 µM
GI50 (SR): 2.48 µM
CC50 (SR; [3]): > 100 µM
GI50 (CCRF-CEM): 2.91 µM
CC50 (CCRF-CEM; [3]): > 100 µM
GI50 (OVCAR-3): 2.29 µM
CC50 (OVCAR-3; [3]): 7.98 µM
GI50 (T47D): 1.5 µM
CC50 (T47D; [3]): 5.74 µM
GI50 (PC-3): 6.27 µM
CC50 (PC-3; [3]): > 100 µM
GI50 (HCT-15): 2.27 µM
CC50 (HCT-15; [3]): > 100 µM
GI50 (HT-29): 2.17 µM
GI50 (HOP-92): 1.51 µM
CC50 (HOP-92; [3]): 7.75 µM
GI50 (OVCAR-5): 1.9 µM
CC50 (OVCAR-5; [3]): 18.5 µM
GI50 (SW-620): 2.2 µM
CC50 (SW-620; [3]): > 100 µM
GI50 (HOP-62): 1.99 µM
CC50 (HOP-62; [3]): 33 µM
GI50 (OVCAR-4): 2.18 µM
CC50 (OVCAR-4; [3]): > 100 µM
GI50 (ACHN): 1.76 µM
CC50 (ACHN; [3]): 6.14 µM
GI50 (DU-145): 2.25 µM
CC50 (DU-145; [3]): 14.8 µM
GI50 (RXF 393): 1.95 µM
CC50 (RXF 393; [3]): 8.71 µM
GI50 (Malme-3M): 1.7 µM
CC50 (Malme-3M; [3]): 8.33 µM
GI50 (U-251): 1.81 µM
CC50 (U-251; [3]): 7.72 µM
GI50 (SK-MEL-2): 2.7 µM
CC50 (SK-MEL-2; [3]): > 100 µM
GI50 (EKVX): > 100 µM
CC50 (EKVX; [3]): > 100 µM
GI50 (NCI-H322M): 2.56 µM
CC50 (NCI-H322M; [3]): > 100 µM
GI50 (UACC-257): 17.9 µM
LC50 (UACC-257): > 100 µM
GI50 (LOX IMVI): 1.89 µM
LC50 (LOX IMVI): 8.66 µM
GI50 (A498): 14.1 µM
CC50 (A498; [3]): 53.2 µM
GI50 (A549): 5.05 µM
CC50 (A549; [3]): > 100 µM
GI50 (MCF7): 2.45 µM
CC50 (MCF7; [3]): 77.8 µM
GI50 (COLO 205): 1.91 µM
GI50 (UO-31): 3.2 µM
CC50 (UO-31; [3]): > 100 µM
GI50 (SNB-75): 1.46 µM
LC50 (concentration lethal to 50% of cells) (SNB-75): 5.47 µM
GI50 (MOLT-4): 2.42 µM
CC50 (MOLT-4; [3]): > 100 µM
GI50 (HL-60): 2.67 µM
LC50 (HL-60): > 100 µM
GI50 (K562): 2.23 µM
CC50 (K562; [3]): > 100 µM
GI50 (IGROV-1): 5.91 µM
CC50 (IGROV-1; [3]): > 100 µM
GI50 (TK-10): 3.16 µM
CC50 (TK-10; [3]): > 100 µM
GI50 (MDA-MB-435): 1.93 µM
